The RNAGym collection of RNA variant scans (doi:10.1126/science.aae0568)
This sample holds only a part of the variants without activity.

B1: tRNA (parent)
chain: GUUCCGUUGGCGUAAUGGUAACGCGUCUCCCUCCUAAGGAGAAGACUGCGGGUUCGAGUCCCGUACGGAACG

Variants of: B1
Assay: yeast fitness relative to wild type (ratio to wild type); higher = fitter; tRNA-Arg(CCU), competitive growth, 37 C, YPD
How it was run: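 Variants of the tRNA-Arg(CCU) gene, chemically synthesised with a 3% per-site mutation rate at 69 sites, were placed at the native genomic locus in Saccharomyces cerevisiae. The pooled strains were competed in YPD at 37°C for 24 hours in six parallel replicates. Gene amplicons from the start population and from each end population were read by 100-nucleotide paired-end sequencing. Darwinian fitness relative to wild type came from changes in genotype frequencies; genotypes needed ≥ 100 starting reads, and estimates < 0.5 were set to 0.5.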
For GUUCCGUUGGCGUAAUGGUAACGCGUCUCCCUCCUAAGGAGAACACUGCGGGUUCGAGUCCCGUACGUAACG, the yeast fitness was 0.661. In the case of GUUCCGUUGGCGUAAUGGUAACGCGUCUCCCUCCUAAGGAGAACACUGCGGGUUCGAGUCCCGUACGCAACG, the yeast fitness is reported as 0.81. In the case of GUUCCGUUGGCGUAAUGGUAACGCGUCUCCCUCCUAAGGAGAACACUGUGGGUUCGAGUCCCGUACGGAACG, the yeast fitness is reported as 0.783. With GUUCCGUUGGCGUAAUGGUAACGCGUCUCCCUCCUAAGGAGAACACUGCAGGUUCGAGUCCCGUACGGAACG the yeast fitness was 0.861. With GUUCCGUUGGCGUAAUGGUAACGCGUCUCCCUCCUAAGGAGAACACUGCGGGUUCGAGUCCCGUACAGAACG the yeast fitness was 0.722. For GUUCCGUUGGCGUAAUGGUAACGCGUCUCCCUCCUAAGGAGAACACUGCGGGUUCGAGUCCCGUACUGAACG, the yeast fitness was 0.855. Variant GUUCCGUUGGCGUAAUGGUAACGCGUCUCCCUCCUAAGGAGAACACUGCGGGUUCGAGUCCCAUACGGAACG has a yeast fitness of 0.83. Variant GUUCCGUUGGCGUAAUGGUAACGCGUCUCCCUCCUAAGGAGAACACUGCGGGUUGGAGUCCCGUACGGAACG has a yeast fitness of 0.596. Variant GUUCCGUUGGCGUAAUGGUAACGCGUCUCCCUCCUAAGGAGAACACUGCGGGUUAGAGUCCCGUACGGAACG has a yeast fitness of 0.548. In the case of GUUCCGUUGGCGUAAUGGUAACGCGUCUCCCUCCUAAGGAGAACACUGCGAGUUCGACACCCGUACGGAACG, the yeast fitness is reported as ≤ 0.5. With GUUCCGUUGGCGUAAUGGUAACGCGUCUCCCUCCUAAGGAGAACACUGCCGGUUCGGGUCCCGUACGGUACG the yeast fitness was ≤ 0.5. With GUUCCGUUGGCGUAAUGGUAACGCGUCUCCCUCCUAAGGAGAACACUGCGGGUUCGAGUCCCGCACGGAACG the yeast fitness was 0.858. In the case of GUUCCGUUGGCGUAAUGGUAACGCGUCUCCCUCCUAAGGAGAACACUGCGGGCUCGAGUCCCGUACGGAACG, the yeast fitness is reported as 0.797. In the case of GUUCCGUUGGCGUAAUGGUAACGCGUCUCCCUCCUAAGGAGAACACUGUGGGUUCGAGGCCCGUACGGAACG, the yeast fitness is reported as ≤ 0.5. With GUUCCGUUGGCGUAAUGGUAACGCGUCUCCCUCCUAAGGAGAACACUGCCGAUGCGAGUCGCGUACGGAACG the yeast fitness was ≤ 0.5. For GUUCCGUUGGCGUAAUGGUAACGCGUCUCCCUCCUAAGGAGAACACCGCGGGUUCGAGUCCCGUACGGAACG, the yeast fitness was 0.822. In the case of GUUCCGUUGGCGUAAUGGUAACGCGUCUCCCUCCUAAGGAGAACACUGCGGAUUCGAGUCCGGUACGGGACG, the yeast fitness is reported as ≤ 0.5. Work on GUUCCGUUGGCGUAAUGGUAACGCGUCUCCCUCCUAAGGAGAACACUGCGGGUUCGAGUCUCGUACGGAACG yielded a yeast fitness of 0.718. Variant GUUCCGUUGGCGUAAUGGUAACGCGUCUCCCUCCUAAGGAGAACACUGCGGGUUCGAGUCGCGUACGGAACG has a yeast fitness of 0.586. In the case of GUUCCGUUGGCGUAAUGGUAACGCGUCUCCCUCCUAAGGAGAACACUGCGGCUUCGAGUCCCGUAGGGAACG, the yeast fitness is reported as ≤ 0.5. For GUUCCGUUGGCGUAAUGGUAACGCGUCUCCCUCCUAAGGAGAACACUGCGGGUUCAAGUCCCGUACGGAACG, the yeast fitness was 0.795. GUUCCGUUGGCGUAAUGGUAACGCGUCUCCCUCCUAAGGAGAACACUGCAGGUUCGAGUCCCGUACCGAACG showed a yeast fitness of 0.604. For GUUCCGUUGGCGUAAUGGUAACGCGUCUCCCUCCUAAGGAGAACACUGCGGGUUCGAGUCCCGUAAGGAACG, the yeast fitness was 0.688. For GUUCCGUUGGCGUAAUGGUAACGCGUCUCCCUCCUAAGGAGAACACUGCGGAUUCGAGCCCCGGACGGAACG, the yeast fitness was 0.553. GUUCCGUUGGCGUAAUGGUAACGCGUCUCCCUCCUAAGGAGAACACUGCGGGUUGGAGUCCCGUACGGUACG gave a yeast fitness of 0.746. For GUUCCGUUGGCGUAAUGGUAACGCGUCUCCCUCCUAAGGAGAACACUGCGGGUUCGAGUCCAGUAUGGAACG, the yeast fitness was ≤ 0.5. Work on GUUCCGUUGGCGUAAUGGUAACGCGUCUCCCUCCUAAGGAGAACACUGCGGGUUCGAGUCCUGUACGGCACG yielded a yeast fitness of 0.696. GUUCCGUUGGCGUAAUGGUAACGCGUCUCCCUCCUAAGGAGAACACUGCGGGUUCGAGACCCGUACGGAACG gave a yeast fitness of 0.581. With GUUCCGUUGGCGUAAUGGUAACGCGUCUCCCUCCUAAGGAGAACACUGCGGGUUCGAGCCCCGUACGGAACG the yeast fitness was 0.791. With GUUCCGUUGGCGUAAUGGUAACGCGUCUCCCUCCUAAGGAGAACACUGCGGGUUCGAGUCCUAUACGGAACG the yeast fitness was ≤ 0.5. Work on GUUCCGUUGGCGUAAUGGUAACGCGUCUCCCUCCUAAGGAGAACACUGCGGGUUCGAGUCCAGUACGGAACG yielded a yeast fitness of 0.738. GUUCCGUUGGCGUAAUGGUAACGCGUCUCCCUCCUAAGGAGAACACUGCGGGUUCGAGUCCGGUACGGAACG gave a yeast fitness of 0.644. For GUUCCGUUGGCGUAAUGGUAACGCGUCUCCCUCCUAAGGAGAACACUGCGGGUUCGAGUCCGGUACGAAACG, the yeast fitness was ≤ 0.5. For GUUCCGUUGGCGUAAUGGUAACGCGUCUCCCUCCUAAGGAGAACACUGCGGGUUCGAGUCAUGUAUGGAACG, the yeast fitness was ≤ 0.5. GUUCCGUUGGCGUAAUGGUAACGCGUCUCCCUCCUAAGGAGAACACUGCGGGUUGGAGUCCCGUGCGGAACG showed a yeast fitness of 0.555. For GUUCCGUUGGCGUAAUGGUAACGCGUCUCCCUCCUAAGGAGAACACUACGAGUUCGAGUCCCGUACGGAACG, the yeast fitness was 0.985. Work on GUUCCGUUGGCGUAAUGGUAACGCGUCUCCCUCCUAAGGAGAACACUGCGGGUACGAGUCCCGUACGGAACG yielded a yeast fitness of 0.667. In the case of GUUCCGUUGGCGUAAUGGUAACGCGUCUCCCUCCUAAGGAGAACACUGCGGGUCCGAGUCCCGUACGGAACG, the yeast fitness is reported as 0.977.
